From ChEMBL document CHEMBL1154907, “Synthesis and preclinical evaluations of 2-(2-fluorophenyl)-6,7-methylenedioxyquinolin-4-one monosodium phosphate (CHM-1-P-Na) as a potent antitumor agent” (J Med Chem, 2010)
Converted amounts (≈) assume the structure as drawn. The source made the active and inactive calls. The calls are words filed in the database; no cut-off is given here.

Legend:
[1] = Growth inhibition of human HBC4 cells by SRB assay; assay type: functional
In short: (§1)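 Human cancer cell panel; five concentrations from 10^-4 to 10^-8 M; growth measured by sulforhodamine B colorimetric method; GI50, TGI and LC50 derived from computer-analysed dose-response curves.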

SK-OV-3 [2] = experiment: Growth inhibition of human SKOV3 cells by SRB assay; assay type: functional
In short: (§2)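 Cancer cell panel; growth measured by sulforhodamine B colorimetric method across five concentrations from 10^-4 to 10^-8 M; GI50, TGI and LC50 derived from computer-analysed dose-response curves.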

DU-145 = experiment: Growth inhibition of human DU145 cells by SRB assay; assay type: functional; in short: as §1
SNB-75 = experiment: Growth inhibition of human SNB75 cells by SRB assay; assay type: functional; in short: as §2
SK-OV-3 [3] = experiment: Induction of mitotic arrest in human SKOV3 cells assessed as increase in […] upregulation at 10 uM after 24 hrs by SDS-PAGE; assay type: functional, cell-based
In short: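 SKOV-3 cells treated with vehicle (DMSO) or 10 μM for indicated times, or indicated doses for 24 h; whole-cell lysates resolved by SDS-PAGE, blotted and probed with anti-BubR1 mouse mAb; ECL detection.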

[4] = Tmax in CD1 mouse at 10 mg/kg, ip; assay type: ADME, organism-based; parameters: dose 10 mg/kg, route intraperitoneal; conditions: in vivo
In short: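 Male CD-1 (Crl.) mice, 22-24 g, single 10 mg/kg ip bolus of parent drug in cremophor/DMSO/saline (20/5/75, v/v; 2 mg/mL, 5 mL/kg). Blood sampled at 0, 5, 15, 30 min, 1, 1.5, 2, 4, 6, 9, 24, 27 h, three mice per time point. Plasma extracted with acetonitrile, analysed by LC-MS/MS. Parameters calculated from mean plasma concentrations.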

NCI-H226 = experiment: Growth inhibition of human NCI-H226 cells by SRB assay; assay type: functional; in short: as §1
SNB-78 = experiment: Growth inhibition of human SNB78 cells by SRB assay; assay type: functional; in short: as §2
SF-539 = experiment: Growth inhibition of human SF539 cells by SRB assay; assay type: functional; in short: as §2
Pepsin A (Sus scrofa) = Pepsin A (Sus scrofa) (UniProt P00791); experiment: Inhibition of pig pepsin at 10 uM by enzyme assay
Pepsin A (Sus scrofa), sequence (P00791 60-385 limits assumed): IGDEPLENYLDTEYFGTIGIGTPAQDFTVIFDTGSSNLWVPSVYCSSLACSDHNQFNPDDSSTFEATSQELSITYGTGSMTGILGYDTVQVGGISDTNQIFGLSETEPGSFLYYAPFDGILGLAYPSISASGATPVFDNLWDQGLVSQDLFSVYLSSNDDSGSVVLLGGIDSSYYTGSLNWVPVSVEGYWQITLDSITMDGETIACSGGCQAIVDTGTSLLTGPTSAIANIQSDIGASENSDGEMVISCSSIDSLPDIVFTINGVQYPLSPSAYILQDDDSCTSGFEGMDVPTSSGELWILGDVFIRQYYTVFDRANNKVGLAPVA
In short: (§3)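 Commercial spectrum screen of enzyme assays under standard protocols; percent inhibition tested at 10 μM; IC50 determined for targets showing significant inhibition at that concentration; SEM given where multiple independent determinations.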

Rattus norvegicus = organism: Rattus norvegicus; experiment: Displacement of […] from benzodiazepine binding site of rat GABAA receptor at 10 uM radioligand binding assay
In short: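 Radioligand binding screen run by contract lab under standard protocols; rat GABA_A sites; single-point inhibition at 10 μM, with IC50 determined where inhibition was significant.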

NCI-H522 = experiment: Growth inhibition of human NCI-H522 cells by SRB assay; assay type: functional; in short: as §1
MKN-74 = experiment: Growth inhibition of human MKN74 cells by SRB assay; assay type: functional; in short: as §1
[5] = Growth inhibition of human DMS144 cells by SRB assay; assay type: functional; in short: as §1
MAO-A = MAO-A (Homo sapiens, UniProt P21397); experiment: Inhibition of human MAO-A at 10 uM by enzyme assay; in short: as §3
MAO-A, sequence (P21397 whole entry): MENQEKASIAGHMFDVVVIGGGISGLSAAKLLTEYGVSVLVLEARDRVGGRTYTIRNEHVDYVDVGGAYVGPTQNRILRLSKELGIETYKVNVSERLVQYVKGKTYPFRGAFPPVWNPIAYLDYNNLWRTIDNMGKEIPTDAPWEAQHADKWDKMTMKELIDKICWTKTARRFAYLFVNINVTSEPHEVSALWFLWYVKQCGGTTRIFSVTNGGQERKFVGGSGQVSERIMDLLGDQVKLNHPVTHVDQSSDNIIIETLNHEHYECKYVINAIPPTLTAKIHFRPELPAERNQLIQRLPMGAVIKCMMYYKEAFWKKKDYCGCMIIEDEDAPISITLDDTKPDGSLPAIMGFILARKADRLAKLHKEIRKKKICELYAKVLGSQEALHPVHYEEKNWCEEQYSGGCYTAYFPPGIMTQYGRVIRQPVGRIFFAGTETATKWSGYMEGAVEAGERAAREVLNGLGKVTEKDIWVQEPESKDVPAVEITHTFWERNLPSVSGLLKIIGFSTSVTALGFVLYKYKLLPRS

HCT-15 = experiment: Growth inhibition of human HCT15 cells by SRB assay; assay type: functional; in short: as §1
OVCAR-3 = experiment: Growth inhibition of human OVCAR-3 cells by SRB assay; assay type: functional; in short: as §1
MKN-28 = experiment: Growth inhibition of human MKN28 cells by SRB assay; assay type: functional; in short: as §1
SK-OV-3 [6] = experiment: Induction of mitotic arrest in human SKOV3 cells assessed as microtubule disruption at 10 uM after 24 hrs by SDS-PAGE; assay type: functional, cell-based
KM12 = experiment: Growth inhibition of human KM12 cells by SRB assay; assay type: functional; in short: as §1
MDA-MB-231 = experiment: Growth inhibition of human MDA-MB-231 cells by SRB assay; assay type: functional; in short: as §1
[7] = Solubility in water; assay type: physicochemical; conditions: buffer
A549 = experiment: Growth inhibition of human A549 cells by SRB assay; assay type: functional; in short: as §1
SK-OV-3 [8] = experiment: Cell cycle arrest in human SKOV3 cells assessed as increase in accumulation of hypodiploid cells at 10 uM after 48 hrs by propidium iodide-based flow cytometry; assay type: functional
In short: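 SKOV-3 cells (DMEM/F-12, 10% fetal calf serum) treated with 10 μM for 6, 12, 24, 36 or 48 h; trypsinized, PBS-washed, fixed in 70% ice-cold ethanol overnight at -20 °C, RNase A treated, propidium iodide stained; DNA content by flow cytometry, phase percentages and hypodiploid fraction scored.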

[9] = Growth inhibition of human BSY1 cells by SRB assay; assay type: functional, BSY-1; in short: as §1
SF-268 = experiment: Growth inhibition of human SF268 cells by SRB assay; assay type: functional; in short: as §2
[10] = AUC (0 to infinity) in CD1 mouse at 10 mg/kg, ip; assay type: ADME, organism-based; parameters: dose 10 mg/kg, route intraperitoneal, time infinity; conditions: plasma
In short: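 Male CD-1 (Crl.) mice (22-24 g), single 10 mg/kg dose. Prodrug in 9% NaHCO3/water (1 mg/mL) given iv by tail vein or po by gavage after 4 h fast; parent given ip in cremophor/DMSO/saline 20/5/75 (2 mg/mL). Plasma sampled to 27 h, three mice per time point, acetonitrile precipitation, LC-MS/MS (ESI positive); parameters from mean plasma concentrations.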

[11] = biological target: Cathepsin D (Homo sapiens) (UniProt P07339); experiment: Inhibition of human cathepsin D at 10 uM by enzyme assay; in short: as §3
Cathepsin D (Homo sapiens), sequence (P07339 65-162 limits assumed): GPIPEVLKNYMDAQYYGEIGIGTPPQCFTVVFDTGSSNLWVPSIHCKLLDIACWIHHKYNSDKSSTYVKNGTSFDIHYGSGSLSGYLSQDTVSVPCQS
Cathepsin D (Homo sapiens), sequence (P07339 169-412 limits assumed): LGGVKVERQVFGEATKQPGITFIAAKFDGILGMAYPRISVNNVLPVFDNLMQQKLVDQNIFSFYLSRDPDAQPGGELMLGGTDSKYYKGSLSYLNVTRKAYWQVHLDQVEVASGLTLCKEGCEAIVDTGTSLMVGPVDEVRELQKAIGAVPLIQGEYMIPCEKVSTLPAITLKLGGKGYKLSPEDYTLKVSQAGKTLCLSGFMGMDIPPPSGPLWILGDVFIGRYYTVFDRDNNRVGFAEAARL

[12] = Toxicity in ip dosed nude mouse assessed as maximum tolerated dose; assay type: organism-based; conditions: in vivo
SK-OV-3 [13] = experiment: Induction of mitotic arrest in human SKOV3 cells assessed as increase in cyclin B1 expression at 10 uM after 24 hrs by Western blot; assay type: functional, cell-based
In short: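 SKOV-3 cells in DMEM/F-12 with 10% fetal calf serum, treated with 10 μM or vehicle (DMSO). Lysates, 50 μg protein, resolved by SDS-PAGE, transferred to PVDF, probed for cyclin B1 or securin with β-actin loading control; ECL detection, bands quantified by phosphorimaging; at least three separate experiments.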

[14] = read-out: pLC50 (the source's name) (converted)

With `O=c1cc(-c2ccccc2F)[nH]c2cc3c(cc12)OCO3` the GI50 ([1]; HBC4) was 347 nM, the CC50 ([1]; HBC4, read-out: pLC50 (converted)) was > 100000 nM and the TGI ([1]; HBC4, read-out: pTGI) was > 100000 nM. For the same compound, the GI50 (SK-OV-3 [2]) was 85.1 nM, the CC50 (SK-OV-3 [2]; [14]) was 63100 nM and the TGI (SK-OV-3 [2]; read-out: pTGI (converted)) was 501 nM. For the same compound, the GI50 (DU-145; DU-145) was 50.1 nM, the CC50 (DU-145; DU-145, read-out: pLC50 (converted)) was > 100000 nM and the TGI (DU-145; DU-145, read-out: pTGI (converted)) was 562 nM. The GI50 (SNB-75; SNB-75) was 20000 nM, the CC50 (SNB-75; SNB-75, read-out: pLC50 (converted)) was > 100000 nM and the TGI (SNB-75; SNB-75, read-out: pTGI) was > 100000 nM. For the same compound, the Activity (SK-OV-3 [3]) was “Active”, the Tmax [4] was 18 min and the GI50 (NCI-H226; NCI-H226) was 355 nM. The CC50 (NCI-H226; NCI-H226, read-out: pLC50 (converted)) was > 100000 nM, the TGI (NCI-H226; NCI-H226, read-out: pTGI) was > 100000 nM and the GI50 (SNB-78; SNB-78) was 219 nM. The CC50 (SNB-78; SNB-78, read-out: pLC50 (converted)) was > 100000 nM, the TGI (SNB-78; SNB-78, read-out: pTGI (converted)) was 12000 nM and the GI50 (SF-539) was 120 nM. It also gave a CC50 (SF-539; [14]) of 89100 nM, a TGI (SF-539; read-out: pTGI (converted)) of 501 nM and an inhibition (Pepsin A (Sus scrofa)) of 85%. The inhibition (Rattus norvegicus) was 83%, the GI50 (NCI-H522; NCI-H522) was 60.3 nM and the CC50 (NCI-H522; NCI-H522, read-out: pLC50 (converted)) was > 100000 nM. For the same compound, the TGI (NCI-H522; NCI-H522, read-out: pTGI (converted)) was 562 nM, the GI50 (MKN-74; MKN-74) was 162 nM and the CC50 (MKN-74; MKN-74, read-out: pLC50 (converted)) was > 100000 nM. For the same compound, the TGI (MKN-74; MKN-74, read-out: pTGI (converted)) was 871 nM, the GI50 ([5]; DMS144) was 53.7 nM and the CC50 ([5]; DMS144, read-out: pLC50 (converted)) was > 100000 nM. For the same compound, the TGI ([5]; DMS144, read-out: pTGI (converted)) was 676 nM, the inhibition at 10 µM (MAO-A) was 52% and the GI50 (HCT-15; HCT-15) was 50.1 nM. The CC50 (HCT-15; HCT-15, read-out: pLC50 (converted)) was > 100000 nM, the TGI (HCT-15; HCT-15, read-out: pTGI) was > 100000 nM and the GI50 (OVCAR-3; OVCAR-3) was 7080 nM. The CC50 (OVCAR-3; OVCAR-3, read-out: pLC50 (converted)) was > 100000 nM, the TGI (OVCAR-3; OVCAR-3, read-out: pTGI) was > 100000 nM and the GI50 (MKN-28; MKN-28) was 112 nM. The CC50 (MKN-28; MKN-28, read-out: pLC50 (converted)) was > 100000 nM, the TGI (MKN-28; MKN-28, read-out: pTGI (converted)) was 17800 nM and the Activity (SK-OV-3 [6]) was “Active”. The GI50 (KM12; KM12) was 67.6 nM, the CC50 (KM12; KM12, read-out: pLC50 (converted)) was > 100000 nM and the TGI (KM12; KM12, read-out: pTGI) was > 100000 nM. The GI50 (MDA-MB-231; MDA-MB-231) was 155 nM, the CC50 (MDA-MB-231; MDA-MB-231, read-out: pLC50 (converted)) was > 100000 nM and the TGI (MDA-MB-231; MDA-MB-231, read-out: pTGI (converted)) was 52500 nM. The solubility [7] was 0.013 µg/mL (≈ 0.0459 µM), the GI50 (A549; A549) was 692 nM and the CC50 (A549; A549, read-out: pLC50 (converted)) was > 100000 nM. For the same compound, the TGI (A549; A549, read-out: pTGI) was > 100000 nM, the Activity (SK-OV-3 [8]) was “Active” and the GI50 ([9]; BSY-1) was 324 nM. The CC50 ([9]; BSY-1, read-out: pLC50 (converted)) was > 100000 nM, the TGI ([9]; BSY-1, read-out: pTGI (converted)) was 13200 nM and the GI50 (SF-268; SF-268) was 100 nM. The CC50 (SF-268; SF-268, read-out: pLC50 (converted)) was > 100000 nM, the TGI (SF-268; SF-268, read-out: pTGI) was > 100000 nM and the AUC(0-inf) [10] was 417 ng·h/mL. The inhibition [11] was 27%, the MTD [12] was 200 mg/kg and the Activity (SK-OV-3 [13]) was “Active”.
